Shown are actives, neighbours in structure and some others; about 3.1% of the full set was active somewhere.
aDG glyco act: alpha-DG glycosylation activation; AID 624168; activation, % at 10 µM; Pro5-aDG cells, alpha-DG glycosylation AlphaScreen (IIH6); 0% Pro5, 100% B10-LARGE cell signal; actives 0.22% (n = 360,000);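 active = activation of at least 8% versus controls, or a plate z-score of at least 8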;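 note: Pro5 are CHO cells carrying HIG-tagged alpha-DG that lacks glycosylation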
ADAM17 inh: ADAM17 inhibition, QFRET primary screen | P78536 | recombinant ADAM17, EDANS/DABCYL FRET peptide cleavage | inhibition, % at 6.95 µM | actives 0.83% (n = 370,000);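 active = inhibition above the mean of compounds lying between control limits plus 3 SD, set per campaign, cut at about 8.5% in these data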;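 note: 0% = DMSO-only wells as the low control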
Target sequence (P78536 215-824 limits assumed): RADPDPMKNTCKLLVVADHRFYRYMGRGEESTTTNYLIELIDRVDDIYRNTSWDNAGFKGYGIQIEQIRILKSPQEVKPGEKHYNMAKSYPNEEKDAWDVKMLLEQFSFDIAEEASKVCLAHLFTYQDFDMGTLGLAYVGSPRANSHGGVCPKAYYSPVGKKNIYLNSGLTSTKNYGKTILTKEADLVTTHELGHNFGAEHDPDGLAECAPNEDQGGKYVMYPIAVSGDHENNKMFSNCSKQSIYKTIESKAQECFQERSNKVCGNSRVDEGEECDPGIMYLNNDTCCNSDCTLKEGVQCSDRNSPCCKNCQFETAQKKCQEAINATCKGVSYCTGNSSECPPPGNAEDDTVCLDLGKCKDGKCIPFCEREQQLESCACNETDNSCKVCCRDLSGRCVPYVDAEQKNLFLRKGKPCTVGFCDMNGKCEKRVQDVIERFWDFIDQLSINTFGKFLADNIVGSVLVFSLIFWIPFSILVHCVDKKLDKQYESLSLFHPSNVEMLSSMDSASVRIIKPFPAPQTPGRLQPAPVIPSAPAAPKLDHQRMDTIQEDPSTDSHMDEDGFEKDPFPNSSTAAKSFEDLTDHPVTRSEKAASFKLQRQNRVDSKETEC
ADAM10 inh: inhibits human ADAM10; recombinant ADAM10, EDANS/DABCYL FRET peptide cleavage, 3 h; inhibition, % at 7 µM; actives 0.62% (n = 370,000); AID 720582;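 active = inhibition above a per-campaign cutoff equal to the mean of compounds falling between control-based bounds plus 3 SD, cut at about 20% in these data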;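 note: 0% = DMSO wells while the 100% control is not disclosed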
MPTP inh: inhibitors of mitochondrial permeability transition pore. isolated mouse mitochondria, Ca2+ swelling absorbance, 30 min. inhibition, % at 10 µM. actives 1.4% (n = 360,000);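 active = inhibition of 50% or more, scaled per plate between neutral and stimulator controls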;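 note: 0% = DMSO wells given calcium and 100% = 1 mM EGTA wells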
V-ATPase pHluor: yeast V-ATPase proton transport regulation by pHLuorin. S. cerevisiae, pHLuorin cytosolic pH fluorescence. response, % at 10 µM. actives 0.37% (n = 350,000). AID 504577; in the data active = response mostly above about 7.3%, no sharp cut-off; inactive = mostly below about 5.4%; note: actives read high
Lipid droplet: hepatic lipid droplet formation modulation; AML12 mouse hepatocytes, oleate lipid droplets, BODIPY imaging; inhibition, % at 6.5 µM; actives 0.4% (n = 240,000);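 active = lipid droplet intensity inhibited by at least 50%, with more than 500 cells counted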
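Material: mouse AML12 hepatocyte cell line, fixed after treatment; Timing: compound with oleate, overnight; Technique: high-content imaging of BODIPY-stained droplets and DAPI nuclei; Probe or stimulus: oleate, 100 µM final; Dosing: compound at 6.5 µM only.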
aDG glyco conf: alpha-DG glycosylation activation, confirmation. actives 17% (n = 600). shares compounds with aDG glyco act. activation, % at 10 µM (by protocol). Pro5-aDG cells, IIH6 AlphaLISA; scaled to LARGE-overexpressing B10 cells as 100%. AID 651671;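 active = activation of at least 7% in one or more replicates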;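 note: cells exposed to compound for two days before detection; 0% = DMSO-treated Pro5 cells and 100% = DMSO-treated B10-LARGE cells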
The depositor's hits bear a star; · = not tested or not shown.

SMILES	aDG glyco act	ADAM17 inh	ADAM10 inh	MPTP inh	V-ATPase pHluor	Lipid droplet	aDG glyco conf
CCc1ccccc1NC(=O)c1ccc([N+](=O)[O-])s1	12.6*	0.9	10.2	2.0	-1.0	-7.8	1.4
CCOc1ccc(NC(=O)c2ccc(F)c(S(=O)(=O)N3CCN(c4ccccn4)CC3)c2)cc1	5.0*	3.5	5.2	9.1	-1.6	·	2.1*
CCOC(=O)c1sc(SC)c(C(C)=O)c1C	0.2	-1.0	5.5	-0.9	2.6	2.2	·
CCCCn1c(/N=C/c2ccc(N(C)C)cc2)nc2ccccc21	4.9*	-0.5	2.7	1.0	-9.9	7.0	-1.1
CN1CCCC1CCNc1ccc2sc3ccccc3c(=O)c2c1 (stereo unspecified)	0.5	-3.2	-14.8	-0.6	-0.2	·	·
CCC(=O)N1c2ccc(S(=O)(=O)N3CCN(c4ccc([N+](=O)[O-])cc4)CC3)cc2CC1C (stereo unspecified)	8.8*	-5.7	-0.8	4.8	-3.7	-35.1	0.0
O=C(Nc1ccc(N2CCCCC2)cc1)c1ccccc1	0.0	-2.8	-0.4	-0.5	-5.1	-13.0	·
C[C@H]1[C@H](N(Cc2ccccc2)Cc2ccccc2)CC[C@@]23CCCN2C(=O)CCC[C@@H]13	·	0.1	4.2	·	·	·	·
Cc1ccc(C)c(OCCCCn2cnc3ccccc3c2=O)c1	0.4	4.4	16.2	-1.4	2.4	·	·
CCOc1ccc(-n2cc(C(=O)N3CCCCCC3)c3cc(OC)c(OC)cc3c2=O)cc1	5.5*	0.8	-0.3	0.6	14.7	·	9.9*
C[C@@H]1CN([C@H](C)CO)C(=O)CCCn2nncc2CO[C@@H]1CN(C)C(=O)Nc1ccc(N2CCN(C)CC2)cc1	8.5*	0.7	3.8	-3.4	-0.3	·	0.6
CCC(c1nnnn1-c1c(C)cccc1C)N1CCN(c2ccc(C(F)(F)F)cc2[N+](=O)[O-])CC1 (stereo unspecified)	7.6*	·	·	0.7	·	·	-1.3
CCNC(=O)C[C@H]1CC[C@H]2[C@@H](COc3ccc(NC(=O)Nc4ccccc4)cc3C(=O)N2C)O1	·	-10.4	-1.5	·	·	·	·
C#CCNC(=O)C[C@H]1C(=O)N(CC=C)C2=CCCC[C@@]21C(=O)OCC	·	-2.8	-4.7	·	·	·	·
Fc1ccc(COc2ccc(Br)cc2CNCc2ccncc2)cc1	0.6	-2.9	-3.6	2.3	3.4	·	·
CC1CCCN(c2ccc(C(=O)NCc3ccc4c(c3)OCO4)cc2[N+](=O)[O-])C1 (stereo unspecified)	0.2	4.8	16.2	7.4	-0.7	-4.0	·
N#Cc1ccsc1NC(=O)c1cccc(-n2cnnn2)c1	10.6*	2.2	11.8	1.6	0.5	-0.2	7.1*
CC(C)Nc1nc(-c2ccccn2)nc(-c2ccccc2)c1C#N	8.8*	-5.6	-2.6	-0.4	0.2	12.5	0.9
Cn1cnc([N+](=O)[O-])c1Oc1ccc2ccccc2c1	4.7*	-0.5	-1.4	0.8	-2.4	5.2	-0.7
O=C1C(Cl)=C(NCc2ccco2)C(=O)c2ccccc21	10.8*	-4.2	-18.6	-1.0	0.3	·	10.2*
CCc1c(C(=O)N/N=C/c2ccc(OCc3ccc(F)cc3)c(OC)c2)nnn1-c1nonc1N	3.5*	0.2	-6.1	2.4	3.4	4.4	2.1
CCCc1cn(-c2ccc3c(c2)[C@]2(CC(=O)N(C)C2c2ccccc2)C(=O)N3CC(C)C)nn1 (stereo partly specified)	·	-5.0	-4.7	·	·	·	·
COC(=O)[C@@]12CCCCC3=C1N(CCC3)C(=O)[C@H]2CC(=O)N1CCOCC1	·	-4.7	-6.1	·	·	·	·
CCCNS(=O)(=O)c1ccc(OCC(=O)NCCC2=CCCCC2)cc1	9.1*	-1.5	-8.0	-4.1	-1.6	-2.2	0.3
CN=C1S/C(=C/c2cc(C)n(-c3ccc(Cl)cc3F)c2C)C(=O)N1C	·	-3.6	-1.7	·	·	·	·
SMILES	aDG glyco act	ADAM17 inh	ADAM10 inh	MPTP inh	V-ATPase pHluor	Lipid droplet	aDG glyco conf
Cc1ccc(S(=O)(=O)N(C)c2ccc(OCc3cccc(C)c3)cc2)cc1	-0.1	3.4	1.6	-1.0	0.2	-18.2	·
CCCCC(=O)Nc1ccc(NC(=O)c2ccc([N+](=O)[O-])cc2Cl)cc1OC	11.6*	-2.8	-6.2	-1.2	-2.7	10.4	-0.9
O=C(CSc1ncnc2scc(-c3ccc(Cl)cc3)c12)Nc1ccccc1-c1ccccc1	·	-3.0	1.4	·	·	·	·
CC(=O)Nc1ccc(S(=O)(=O)N2CCN(c3cc4c(cc3[N+](=O)[O-])n(C)c(=O)n4C)CC2)cc1	-0.3	-3.9	1.6	3.8	3.4	·	·
COc1ccccc1CCC(=O)OCC(=O)c1c(N)n(CC(C)C)c(=O)n(C)c1=O	6.5*	3.0	9.8	1.5	1.0	·	-0.8
O=C(OCc1ccccc1)N1CCC2CC1c1cc(Cl)ccc12 (stereo unspecified)	9.7*	-0.9	-2.1	-2.2	3.0	·	0.4
OC(CNc1nc(C(F)(F)F)nc2ccccc12)c1ccccc1 (stereo unspecified)	0.0	2.1	8.6	2.9	0.2	-12.7	·
Cc1cccc(CN2CCN(C3CN(Cc4cn(Cc5ccc(C(F)(F)F)cc5)nn4)S(=O)(=O)C3)CC2)c1 (stereo unspecified)	·	-2.2	-0.3	·	·	·	·
Cc1nc(C)c(-c2nnc(-c3ccccc3Cl)o2)cc1C(=O)NN	0.2	-1.0	5.2	1.0	2.2	0.2	·
Cc1cc(N2CCN(Cc3ccc4c(c3)OCO4)CC2)n2nc(C)nc2n1	·	-2.8	-2.4	·	·	·	·
COc1ccccc1CCc1nnc(CCC(=O)N(C)Cc2cccc3cnccc23)o1	0.8	-1.5	-3.9	3.2	4.3	-6.6	·
O=C(Cc1ccccc1F)Nc1nnc(-c2cccnc2)s1	·	1.4	-1.2	·	·	·	·
CCn1c(Cc2ccccc2)nnc1SCC(=O)Nc1cc(C)on1	43.9*	·	·	-2.1	-4.3	11.0	-0.6
CN(Cc1ccccc1)S(=O)(=O)c1ccc(NC(=O)C2CCCCC2C(=O)O)cc1 (stereo unspecified)	0.3	-4.1	-16.3	-0.1	-4.2	·	·
Cc1ccc2c(c1)C1CS(=O)(=O)N(C3CCCC3)CN1C2 (stereo unspecified)	·	-0.3	-4.6	·	·	·	·
Cc1noc(C)c1NC(=O)Nc1ccc2c(c1)C(=O)N(C)[C@H]1CC[C@H](CC(=O)NCc3ccc(Cl)cc3)O[C@@H]1CO2	·	-2.4	10.2	·	·	·	·
O=C(CCN1N=C(c2ccccc2)CCC1=O)NC1CCCC1	3.0*	-2.5	-4.1	0.1	2.5	-7.1	-1.1
CCN1/C(=C/c2ccc3ccccc3[n+]2CCCS(=O)(=O)[O-])C=Cc2cc(C)ccc21	0.0	0.7	0.7	17.5	-0.6	·	·
O=C(COC(=O)c1cccc(Br)c1)NCCNC(=O)COC(=O)c1cccc(Br)c1	7.4*	-2.2	3.2	-0.8	-1.4	-1.1	-0.3
